Converted amounts (≈) assume the structure as drawn.
Legend:
[1] = test system: Staphylococcus aureus; assay: Antibacterial activity against Staphylococcus aureus Oxford by broth microdilution method; assay type: functional
Summary of the method: (§1)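 Broth microdilution following NCCLS document M7-A4. Serial two-fold dilutions from 0.06 to 64 mcg/ml were tested. The MIC was the lowest concentration preventing visible growth, with the endpoint read with the aid of a mirror reader.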

[2] = target: T1, Peptide deformylase (Staphylococcus aureus, UniProt P68826); assay: Inhibition of Staphylococcus aureus PDF assessed as formate release from fMAS peptide substrate after 20 mins by formate dehydrogenase coupled assay
T1 sequence (P68826 whole entry): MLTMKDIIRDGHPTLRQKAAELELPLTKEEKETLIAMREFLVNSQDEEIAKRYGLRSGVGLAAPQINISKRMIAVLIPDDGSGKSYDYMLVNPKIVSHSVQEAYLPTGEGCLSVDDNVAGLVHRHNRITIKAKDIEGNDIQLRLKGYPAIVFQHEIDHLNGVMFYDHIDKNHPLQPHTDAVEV

[3] = target: T2, Peptide deformylase (Streptococcus pneumoniae serotype 4 (strain ATCC BAA-334 / TIGR4), UniProt Q9F2F0); assay: Inhibition of Streptococcus pneumoniae PDF assessed as formate release from fMAS peptide substrate after 20 mins by formate dehydrogenase coupled assay
T2 sequence (Q9F2F0 whole entry): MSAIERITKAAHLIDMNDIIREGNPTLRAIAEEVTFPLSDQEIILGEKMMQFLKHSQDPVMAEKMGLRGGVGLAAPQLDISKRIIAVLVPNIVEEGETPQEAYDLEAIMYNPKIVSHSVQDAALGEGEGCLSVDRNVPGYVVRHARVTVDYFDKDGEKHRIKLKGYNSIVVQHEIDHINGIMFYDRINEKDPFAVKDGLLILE

[4] = Inhibition of Haemophilus influenzae PDF assessed as formate release from fMAS peptide substrate after 20 mins by formate dehydrogenase coupled assay
Summary of the method: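 Coupled assay in which formate released from the fMAS peptide is oxidized by formate dehydrogenase, reducing NAD to NADH, read as the rise in absorbance at 340. Reactions were started by adding PDF and velocities measured for 20 min at 25 °C. Values are the mean of at least 2 runs.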

[5] = test system: Streptococcus pneumoniae; assay: Antibacterial activity against Streptococcus pneumoniae 1629 by broth microdilution method; assay type: functional; summary of the method: as §1
[6] = test system: Haemophilus influenzae; assay: Antibacterial activity against Haemophilus influenzae Q1 by broth microdilution method; assay type: functional; summary of the method: as §1
[7] = test system: Moraxella catarrhalis; assay: Antibacterial activity against Moraxella catarrhalis 1502 by broth microdilution method; assay type: functional; summary of the method: as §1
[8] = test system: Enterococcus faecalis; assay: Antibacterial activity against Enterococcus faecalis 7 by broth microdilution method; assay type: functional; summary of the method: as §1
[9] = Metabolic stability of the compound in rat blood assessed as compound remaining at 2000 ng/mL after 2 hrs; assay type: ADME, tissue-based; details: read-out: Stability
[10] = Metabolic stability of the compound in human blood assessed as compound remaining at 2000 ng/mL after 2 hrs; assay type: ADME, tissue-based; details: read-out: Stability
Summary of the method: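 Samples (n = 3) were spiked into fresh human blood at 2000 ng/mL, incubated at 37 °C for 120 min, and reported as % recovered at 2 h.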

[11] = Plasma clearance in dog at 4.5 mg/kg, iv; assay type: ADME, organism-based, Canis lupus familiaris; design: dose 4.5 mg/kg, route intravenous
Summary of the method: (§2)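 Single-compound pharmacokinetics with n = 3 per species, given i.v. and p.o. Reported measures are plasma clearance after i.v. dosing, dose-normalized AUC(0–inf) after oral dosing, and oral bioavailability.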

[12] = Plasma clearance in monkey at 3 mg/kg, iv; assay type: ADME, organism-based, Macaca mulatta; design: dose 3 mg/kg, route intravenous; details: rhesus monkey; summary of the method: as §2
[13] = test system: Rattus norvegicus; assay: Dose normalized AUC (0 to infinity) in rat at 27.1 mg/kg, po; assay type: ADME, organism-based; design: dose 27.1 mg/kg, route oral; details: in vivo; summary of the method: as §2
[14] = test system: Canis familiaris; assay: Dose normalized AUC (0 to infinity) in dog at 6.5 mg/kg, po; assay type: ADME, organism-based, Canis lupus familiaris; design: dose 6.5 mg/kg, route oral; details: in vivo; summary of the method: as §2
[15] = test system: Rhesus monkey; assay: Dose normalized AUC (0 to infinity) in monkey at 5.1 mg/kg, po; assay type: ADME, organism-based, Macaca mulatta; design: dose 5.1 mg/kg, route oral; details: in vivo; summary of the method: as §2
[16] = Oral bioavailability in rat at 27.1 mg/kg; assay type: ADME, organism-based; details: in vivo
Summary of the method: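 Rat oral bioavailability (n = 3) was estimated from a non-crossover study comparing i.v. and p.o. dosing.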

[17] = Oral bioavailability in dog at 6.5 mg/kg; assay type: ADME, organism-based, Canis lupus familiaris; details: in vivo; summary of the method: as §2
[18] = Oral bioavailability in monkey at 5.1 mg/kg; assay type: ADME, organism-based, Macaca mulatta; details: rhesus monkey, in vivo; summary of the method: as §2
[19] = test system: Streptococcus pneumoniae; assay: Antibacterial activity against Streptococcus pneumoniae 1629 infected in rat respiratory tract infection model assessed as reduction in bacterial count at 75 mg/kg, po bid for 4 days relative to control; assay type: functional
Summary of the method: (§3)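 Rat respiratory tract infection models with oral b.i.d. dosing. Efficacy was read as bacterial lung counts (log10 cfu/mL) compared with non-treated controls.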

[20] = test system: Streptococcus pneumoniae; assay: Antibacterial activity against Streptococcus pneumoniae 1629 infected in rat respiratory tract infection model assessed as reduction in bacterial count at 150 mg/kg, po bid for 4 days relative to control; assay type: functional; summary of the method: as §3
[21] = test system: Haemophilus influenzae; assay: Antibacterial activity against Haemophilus influenzae H128 infected in rat respiratory tract infection model assessed as reduction in bacterial count at 300 mg/kg, po bid for 2 days relative to control; assay type: functional; summary of the method: as §3

SMILES	MIC [1]	IC50 [2]	IC50 [3]	IC50 [4]	MIC [5]	MIC [6]	MIC [7]	MIC [8]	remaining at 2 h, 2000 ng/mL [9]	remaining at 2 h, 2000 ng/mL [10]	also measured
CC(C)(C)C(=O)NC(=O)[C@@H]1CCCN1C(=O)[C@H](CC1CCCC1)CN(O)C=O	2 µg/mL (≈ 5.06 µM)	10 nM	1.3 nM	18 nM	2 µg/mL (≈ 5.06 µM)	2 µg/mL (≈ 5.06 µM)	≤ 0.06 µg/mL	4 µg/mL (≈ 10.1 µM)	29%	80.6%	–
O=CN(O)C[C@@H](CC1CCCC1)C(=O)N1CCC[C@H]1C(=O)NC(=O)c1ccccc1	1 µg/mL (≈ 2.41 µM)	–	–	3.8 nM	0.25 µg/mL (≈ 0.602 µM)	0.5 µg/mL (≈ 1.2 µM)	≤ 0.06 µg/mL	1 µg/mL (≈ 2.41 µM)	27.2%	–	–
CC(C)OC(=O)NC(=O)[C@@H]1CCCN1C(=O)[C@H](CC1CCCC1)CN(O)C=O	0.25 µg/mL (≈ 0.629 µM)	2 nM	0.48 nM	4.7 nM	0.25 µg/mL (≈ 0.629 µM)	0.25 µg/mL (≈ 0.629 µM)	≤ 0.06 µg/mL	4 µg/mL (≈ 10.1 µM)	0%	49.6%	–
CC(C)(C)OC(=O)NC(=O)[C@@H]1CCCN1C(=O)[C@H](CC1CCCC1)CN(O)C=O	1 µg/mL (≈ 2.43 µM)	3.4 nM	0.52 nM	3.2 nM	0.25 µg/mL (≈ 0.608 µM)	0.25 µg/mL (≈ 0.608 µM)	≤ 0.06 µg/mL	1 µg/mL (≈ 2.43 µM)	27.6%	52%	–
O=CN(O)C[C@@H](CC1CCCC1)C(=O)N1CCC[C@H]1C(=O)NC(=O)OC1CCC1	0.5 µg/mL (≈ 1.22 µM)	2.4 nM	0.51 nM	5.8 nM	0.25 µg/mL (≈ 0.611 µM)	0.5 µg/mL (≈ 1.22 µM)	≤ 0.06 µg/mL	1 µg/mL (≈ 2.44 µM)	0%	31.7%	–
O=CN(O)C[C@@H](CC1CCCC1)C(=O)N1CCC[C@H]1C(=O)NC(=O)OC1CCCC1	0.5 µg/mL (≈ 1.18 µM)	1.4 nM	0.26 nM	3.1 nM	0.125 µg/mL (≈ 0.295 µM)	1 µg/mL (≈ 2.36 µM)	≤ 0.06 µg/mL	1 µg/mL (≈ 2.36 µM)	0%	57.5%	–
O=CN(O)C[C@@H](CC1CCCC1)C(=O)N1CCC[C@H]1C(=O)NC(=O)OC1CCCCC1	0.25 µg/mL (≈ 0.571 µM)	1.5 nM	0.3 nM	2.3 nM	0.125 µg/mL (≈ 0.286 µM)	1 µg/mL (≈ 2.29 µM)	≤ 0.06 µg/mL	0.5 µg/mL (≈ 1.14 µM)	0.4%	45.8%	–
O=CN(O)C[C@@H](CC1CCCC1)C(=O)N1CCC[C@H]1C(=O)NC(=O)OC1CCOCC1	1 µg/mL (≈ 2.28 µM)	4.4 nM	0.66 nM	3.1 nM	0.25 µg/mL (≈ 0.569 µM)	0.5 µg/mL (≈ 1.14 µM)	≤ 0.06 µg/mL	2 µg/mL (≈ 4.55 µM)	9.5%	23%	–
CCNC(=O)NC(=O)[C@@H]1CCCN1C(=O)[C@H](CC1CCCC1)CN(O)C=O	0.5 µg/mL (≈ 1.31 µM)	2 nM	0.44 nM	4.9 nM	0.25 µg/mL (≈ 0.654 µM)	0.5 µg/mL (≈ 1.31 µM)	≤ 0.06 µg/mL	2 µg/mL (≈ 5.23 µM)	58.6%	111%	clearance [11]: 36.3 mL/min/kg; clearance [12]: 29.4 mL/min/kg; AUC/dose [13]: 43.3 ng·h/mL/mg/kg; AUC/dose [14]: 629.9 ng·h/mL/mg/kg; AUC/dose [15]: 111.4 ng·h/mL/mg/kg; bioavailability [16]: 30%; bioavailability [17]: 100%; bioavailability [18]: 20%; log10CFU/ml [19]: 3.86; log10CFU/ml [20]: 3.86; log10CFU/ml [21]: 4.21
O=CN(O)C[C@@H](CC1CCCC1)C(=O)N1CCC[C@H]1C(=O)NC(=O)NCCc1ccccc1	≤ 0.06 µg/mL	0.86 nM	0.12 nM	3.6 nM	≤ 0.06 µg/mL	4 µg/mL (≈ 8.72 µM)	≤ 0.06 µg/mL	0.5 µg/mL (≈ 1.09 µM)	–	92.2%	–
